For data set [1], the system named is CWR22. Put plainly: Antitumor activity against human CWR22 cells in Balb/c athymic (nu/nu) mouse CWR22-BMSLD1 prostate cancer xenograft model assessed as tumor growth inhibition at 150 mg/kg, po qd administered for 35 days measured from day 10 to 35 during compound dosing. Format: functional, organism-based. The procedure, abridged:
(§1)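 CWR22-BMSLD1 human prostate cancer xenograft. Oral once-daily dosing at 90 mg/kg for 45 days, or at 150 mg/kg for 35 days, with a vehicle group. Median tumor volume (mm3) tracked against days post implant.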
Background: A xenograft is tissue or cells of one species grown in another, often human tumour cells in immunodeficient mice.

Data set [2] can be described thus: Plasma concentration in immature Sprague-Dawley rat prostate weight model at 1 mg/kg, po qd administered for 4 days measured 2 hrs post last dose on day 4. It counts as ADME, organism-based. The procedure, abridged: (§2)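 Immature rat prostate weight model, oral dosing once daily at 1 or 10 mg/kg for 4 days. Plasma drug concentration (µM) measured 2 hours post-dose on day 4, n=3.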

Data set [3] in a line: Plasma concentration in immature Sprague-Dawley rat prostate weight model at 10 mg/kg, po qd administered for 4 days measured 2 hrs post last dose on day 4. Format: ADME, organism-based. The procedure, abridged:
as §2

The subject of data set [4] is Rattus norvegicus. Put plainly: In vivo antagonist activity at androgen receptor in immature Sprague-Dawley rat prostate weight model assessed as testosterone propionate-induced weight of seminal vesicles over full body weight at 10 mg/kg, po qd administered for 4 days. Format: functional. On the set-up: scale not given: the % may be the effect or the level left. The method in brief: (§3)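 Immature rat prostate weight PK/PD model. Oral dosing once daily at 1 or 10 mg/kg for 4 days. Seminal vesicle weight expressed as % of full body weight, n=3, scaled so testosterone-treated control = 100% and sham = 10%.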

The test system of data set [5] is Rattus norvegicus. Put plainly: In vivo antagonist activity at androgen receptor in immature Sprague-Dawley rat prostate weight model assessed as testosterone propionate-induced weight of seminal vesicles over full body weight at 1 mg/kg, po qd administered for 4 days. On the set-up: scale not given: the % may be the effect or the level left. It counts as functional. The procedure, abridged: as §3

Data set [6] deals with CWR22. Put plainly: Antitumor activity against human CWR22 cells in Balb/c athymic (nu/nu) mouse CWR22-BMSLD1 prostate cancer xenograft model assessed as tumor growth inhibition at 150 mg/kg, po qd measured for 10 days during compound dosing. It counts as functional, organism-based. The procedure, abridged:
as §1

Data set [7] addresses T1, Androgen receptor (Homo sapiens, UniProt P10275).
T1 sequence (P10275 whole entry): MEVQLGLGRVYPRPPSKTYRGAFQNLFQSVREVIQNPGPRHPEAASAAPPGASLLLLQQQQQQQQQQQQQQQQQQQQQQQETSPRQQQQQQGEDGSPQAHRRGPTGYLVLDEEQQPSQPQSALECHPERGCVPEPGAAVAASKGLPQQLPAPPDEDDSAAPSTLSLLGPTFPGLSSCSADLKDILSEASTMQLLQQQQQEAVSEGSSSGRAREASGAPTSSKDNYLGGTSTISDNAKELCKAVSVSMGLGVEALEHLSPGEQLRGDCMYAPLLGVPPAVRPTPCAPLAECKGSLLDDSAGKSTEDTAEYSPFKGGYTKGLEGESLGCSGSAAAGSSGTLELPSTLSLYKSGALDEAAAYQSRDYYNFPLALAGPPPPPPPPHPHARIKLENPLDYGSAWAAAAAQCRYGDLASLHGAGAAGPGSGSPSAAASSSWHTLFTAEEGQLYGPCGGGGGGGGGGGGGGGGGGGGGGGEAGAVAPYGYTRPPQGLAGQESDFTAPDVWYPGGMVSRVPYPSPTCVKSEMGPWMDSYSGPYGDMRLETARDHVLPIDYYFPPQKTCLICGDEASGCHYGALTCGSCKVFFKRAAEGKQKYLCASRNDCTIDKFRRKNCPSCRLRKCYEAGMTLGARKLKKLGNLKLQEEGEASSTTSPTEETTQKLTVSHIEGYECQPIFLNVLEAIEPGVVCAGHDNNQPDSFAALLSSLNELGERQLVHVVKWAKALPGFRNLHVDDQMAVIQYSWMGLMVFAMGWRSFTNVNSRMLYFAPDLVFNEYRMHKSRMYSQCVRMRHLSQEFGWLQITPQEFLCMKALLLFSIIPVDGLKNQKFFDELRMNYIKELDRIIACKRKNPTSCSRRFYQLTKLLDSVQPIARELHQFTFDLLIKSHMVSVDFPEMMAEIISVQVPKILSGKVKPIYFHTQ
Put plainly: Antagonist activity at androgen receptor in human MDA-MB-453 cells assessed as inhibition of DHT-induced PSA expression by alkaline phosphatase reporter gene assay. Format: cell-based.

Data set [8] has as its target T1, Androgen receptor. Description: Displacement of [3H]-DHT from androgen receptor in human MDA-MB-453 cells after 90 mins by TopCount analysis. Format: cell-based. For orientation: Displacement assays read how much labelled ligand stays bound in the presence of the test substance.
Data set [9] in a line: Protein binding in mouse serum. Format: ADME, cell-free. To be noted: read-out: PB.

Activity calls are given as the source filed them. The calls are words filed in the database; no cut-off is given here. Bounds are passed on as bounds.

For the compound `CC(O)(CS(=O)(=O)c1ccc(F)cc1)C(=O)Nc1ccc(C#N)c(C(F)(F)F)c1` (stereo not drawn) [BICALUTAMIDE], the TGI entry with CWR22 [1] was “inactive”. In addition, the concentration at 2 h in data set [2] worked out at 2300 nM; in data set [3], 9500 nM. Besides, the Activity in the data set with Rattus norvegicus [4] was determined as 41%; in the data set with Rattus norvegicus [5] it was 69%. The TGI entry with CWR22 [6] was “Active”.
In general, IC50 refers to the point on the concentration scale where inhibition reaches its midpoint. One may read the Ki as a measure of affinity in units of concentration, obtained from inhibition or displacement. Regarding `C[C@]12O[C@@](C)(C[C@H]1NS(C)(=O)=O)[C@H]1C(=O)N(c3ccc(C#N)c(C(F)(F)F)c3)C(=O)[C@H]12`, the concentration at 2 h in data set [2] came out at 290 nM; in [3], 4000 nM. Moreover, on Androgen receptor [7], the IC50 amounted to 20 nM. Also, the figures for the Activity in the data set with Rattus norvegicus [4] and in the data set on Rattus norvegicus [5] were 26% and 64%, respectively. The same compound returned a Ki on Androgen receptor [8] of 12 nM.
As to `C[C@]12O[C@@](C)(C[C@H]1C(=O)O)[C@H]1C(=O)N(c3ccc(C#N)c(C(F)(F)F)c3)C(=O)[C@H]12`, on Androgen receptor [7], the IC50 is > 5000 nM. Besides, affinity at Androgen receptor [8] was put at a Ki of 1600 nM.
For `CC(C)OC(=O)[C@@H]1C[C@]2(C)O[C@]1(C)[C@@H]1C(=O)N(c3ccc(C#N)c(C(F)(F)F)c3)C(=O)[C@@H]12` the same measures were 22 nM and 23 nM.
For `C[C@]12O[C@@](C)(C[C@H]1NS(=O)(=O)c1cccnc1)[C@H]1C(=O)N(c3ccc(C#N)c(C(F)(F)F)c3)C(=O)[C@H]12`, the concentration at 2 h stood at 50 nM in [2] and 520 nM in data set [3]. Also, the IC50 at Androgen receptor [7] came out at 7 nM. Also, the Activity in the data set with Rattus norvegicus [4] was found to be 23%; in the data set with Rattus norvegicus [5] it was 44%. In addition, on Androgen receptor [8], the Ki was 2 nM.
For the compound `CCC(=O)N[C@@H]1C[C@]2(C)O[C@]1(C)[C@@H]1C(=O)N(c3ccc(C#N)c(C(F)(F)F)c3)C(=O)[C@@H]12`, the concentration at 2 h in data set [2] was 24000 nM; in data set [3], 190000 nM. In addition, the concentration for half-maximal inhibition (IC50) on Androgen receptor [7] turned out to be 23 nM. The Activity was determined as 34% in the data set on Rattus norvegicus [4] and 87% in the data set on Rattus norvegicus [5]. Also, on Androgen receptor [8], the Ki amounted to 3 nM. Moreover, in data set [9], the fraction unbound was < 0.01.
`C[C@]12O[C@@](C)(C[C@H]1N)[C@H]1C(=O)N(c3ccc(C#N)c(C(F)(F)F)c3)C(=O)[C@H]12`: the concentration at 2 h worked out at 80 nM in data set [2] and 480 nM in [3]. Besides, at Androgen receptor [7], the IC50 is 60 nM. For the same compound, the Activity with Rattus norvegicus [4] and with Rattus norvegicus [5] was 89% each time. Also, the affinity on Androgen receptor [8] corresponds to a Ki of 31 nM.
Regarding `C[C@]12O[C@@](C)(C[C@H]1NS(=O)(=O)c1ccccc1F)[C@H]1C(=O)N(c3ccc(C#N)c(C(F)(F)F)c3)C(=O)[C@H]12`, the concentration at 2 h in data set [2] was found to be 160 nM; in data set [3], 1900 nM. Also, the IC50 on Androgen receptor [7] was found to be 10 nM. The results for the Activity with Rattus norvegicus [4] and in the data set with Rattus norvegicus [5] were 24% and 56%, respectively. The compound further showed a Ki at Androgen receptor [8] of 1 nM.
On to `CNS(=O)(=O)N[C@@H]1C[C@]2(C)O[C@]1(C)[C@@H]1C(=O)N(c3ccc(C#N)c(C(F)(F)F)c3)C(=O)[C@@H]12`, for which the concentration at 2 h amounted to 10 nM in [2] and 230 nM in data set [3]. The IC50 at Androgen receptor [7] is 34 nM. The results for the Activity with Rattus norvegicus [4] and in the data set with Rattus norvegicus [5] were 36% and 89%, respectively. In addition, the Ki on Androgen receptor [8] came out at 50 nM.
As to `CC(C)NC(=O)N[C@@H]1C[C@]2(C)O[C@]1(C)[C@@H]1C(=O)N(c3ccc(C#N)c(C(F)(F)F)c3)C(=O)[C@@H]12`, the concentration at 2 h in data set [2] was 8300 nM; in [3], 60000 nM. Moreover, the IC50 on Androgen receptor [7] was 60 nM. Also, the values for the Activity in the data set on Rattus norvegicus [4] and in the data set with Rattus norvegicus [5] were 56% and 115%, respectively. The compound also had a Ki at Androgen receptor [8] of 31 nM. Moreover, in data set [9], the fraction unbound was < 0.01.
Regarding `C[C@]12O[C@@](C)(C[C@H]1NS(=O)(=O)c1ccccc1)[C@H]1C(=O)N(c3ccc(C#N)c(C(F)(F)F)c3)C(=O)[C@H]12`, the results for the concentration at 2 h in data set [2] and in [3] were 230 nM and 2400 nM, respectively. For the same compound, the IC50 at Androgen receptor [7] amounted to 1 nM. For the same compound, the Activity was found to be 31% in the data set with Rattus norvegicus [4] and 63% in the data set on Rattus norvegicus [5]. At Androgen receptor [8], this compound gave a Ki of 10 nM.
In the case of `CC12C[C@H](O)[C@](C)(O1)[C@@H]1C(=O)N(c3ccc(C#N)c(I)c3)C(=O)[C@@H]12` (single isomer, unassigned), on Androgen receptor [7], the IC50 was 10 nM. This compound showed a Ki on Androgen receptor [8] of 8 nM.
For `CN(C(=O)[C@@H]1C[C@]2(C)O[C@]1(C)[C@@H]1C(=O)N(c3ccc(C#N)c(C(F)(F)F)c3)C(=O)[C@@H]12)c1ccccc1`, the concentration at 2 h in [2] came out at 1800 nM; in data set [3] it was 12000 nM. In addition, the IC50 on Androgen receptor [7] is 34 nM. For the same compound, the results for the Activity in the data set with Rattus norvegicus [4] and in the data set on Rattus norvegicus [5] were 43% and 88%, respectively. This compound also displayed a Ki on Androgen receptor [8] of 50 nM.

(Values after ChEMBL document CHEMBL3621143, “Discovery of BMS-641988, a Novel Androgen Receptor Antagonist for the Treatment of Prostate Cancer” (ACS Med Chem Lett, 2015).)
